Key:
[1] = tested on: naive CD8+ T cells derived from HD-PBMCs; format: cell-based, human; conditions: for CD8+ T-cell induction by AKF9 variants, in words: seven HD-PBMCs, cocktail of AKF9 variants along with the WT, tetramer staining; for immunogenicity (CD8+ T-cell induction), in words: six HD-PBMCs, cocktail of four natural HLA-A24 neoantigens
HLA-A24 on T2-A24 cells = assay: Peptide-HLA class I stability assay; format: binding, human; conditions: peptide 0.3 to 3 µM
How it was run: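 TAP-deficient T2-A24 cells were pre-cultured overnight at 25°C. Cells were pulsed with mutant or WT peptide (0.3–3 µM) for 1 h at 25°C, then 3 h at 37°C. Surface HLA-A24 was stained with anti-HLA-A24 (C7709A2) and goat anti-mouse IgG-FITC, then read by flow cytometry. ΔMFI = MFI with peptide minus MFI without. Known HLA-A24 binder and non-binder peptides were controls. Comparison at 1 µM, SEM (n = 3), two-tailed t-test.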

[2] = tested on: neoantigen-reactive CD8+ T-cell clones; assay: IFNγ ELISpot assay of neoantigen-reactive CD8+ T-cell clones; format: cell-based, human; conditions: T2-A24 pulsed with 20 µM peptide, 24 h 37°C
How it was run: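 Clones came from single tetramer-positive CD8+ cells sorted and expanded with irradiated allogeneic feeders, 5 μg/mL PHA and 100 IU/mL IL-2. T2-A24 cells were pre-incubated with 20 µM mutant or WT peptide for 2 h at 25°C. Spots were detected with 2 µg/mL biotinylated anti-IFNγ, streptavidin-HRP and AEC substrate.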

| Sequence | CD8+ T-cell induction by AKF9 variants, in words [1] | immunogenicity (CD8+ T-cell induction), in words [1] | other results |
| --- | --- | --- | --- |
| AYLEAIHDF [ADF9] | increased the frequency |  |  |
| AYLEAIHHF [AHF9] | increased the frequency |  |  |
| AYLEAIHKF [AKF9] | increased the frequency | immunogenic | effect of the mutation on pHLA I stability versus wild-type peptide (HLA-A24 on T2-A24 cells): unaltered; number of HDs with CD8+ T-cell response ([1]; of six HD-PBMCs, response = ≥ 4-fold increase with ≥ 0.1% tetramer+ CD8+ cells): three |
| AYLEAIHNF [ANF9] |  |  | recognition by ADF9-reactive CD8+ T-cell clones (D1-D5), IFNγ ELISpot [2]: three of the five clones |
| AYLEAIHYF [AYF9] | increased the frequency |  |  |
| HYAALRELI [HI9] |  | failed to induce T-cell responses |  |
| TLPEEFHEF [TEF9] |  | immunogenic | effect of the mutation on pHLA I stability versus wild-type peptide (HLA-A24 on T2-A24 cells): increased |
| VYVAKLHDI [VYI9] |  | failed to induce T-cell responses |  |

Source: paper PMC7833734 (Oncoimmunology, 2021)
